TRPC4 act: activators of mouse TRPC4 channel; Q9QUQ5; HEK293 TRPC4beta/mu-opioid, Fluo4 calcium fluorescence; active compounds read high; B-score at 10 µM; actives 0.49% (n = 310,000);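 active means B-score above 5 SD of library B-scores, and initial fluorescence ratio not above library mean plus 5 SD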;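 further: positive B-score marks a calcium rise read as TRPC4 activation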
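Assay system: HEK293 cells stably co-expressing mouse TRPC4beta and mu-opioid receptor / Timing: Fluo4 dye loading 45 min at room temperature, 110 s recording / Signal: Fluo4 calcium-sensitive dye fluorescence, kinetic, 1 Hz baseline / Read-out: integrated baseline-normalised fluorescence ratio, converted to per-well B score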
TRPC6 inh: inhibitors of mouse TRPC6 channel. Q61143. HEK293-TRPC6, membrane potential dye, ACh-evoked depolarization; active compounds read low. B-score at 10 µM. actives 1.1% (n = 310,000);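 active means B-score under library mean minus 3 SD, initial fluorescence not abnormally high, positive integrated signal ratio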;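 further: B-score derived from integrated fluorescence ratio over the kinetic read; more negative B-score means stronger inhibition of depolarization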
Target sequence (Q61143 whole entry, looked up): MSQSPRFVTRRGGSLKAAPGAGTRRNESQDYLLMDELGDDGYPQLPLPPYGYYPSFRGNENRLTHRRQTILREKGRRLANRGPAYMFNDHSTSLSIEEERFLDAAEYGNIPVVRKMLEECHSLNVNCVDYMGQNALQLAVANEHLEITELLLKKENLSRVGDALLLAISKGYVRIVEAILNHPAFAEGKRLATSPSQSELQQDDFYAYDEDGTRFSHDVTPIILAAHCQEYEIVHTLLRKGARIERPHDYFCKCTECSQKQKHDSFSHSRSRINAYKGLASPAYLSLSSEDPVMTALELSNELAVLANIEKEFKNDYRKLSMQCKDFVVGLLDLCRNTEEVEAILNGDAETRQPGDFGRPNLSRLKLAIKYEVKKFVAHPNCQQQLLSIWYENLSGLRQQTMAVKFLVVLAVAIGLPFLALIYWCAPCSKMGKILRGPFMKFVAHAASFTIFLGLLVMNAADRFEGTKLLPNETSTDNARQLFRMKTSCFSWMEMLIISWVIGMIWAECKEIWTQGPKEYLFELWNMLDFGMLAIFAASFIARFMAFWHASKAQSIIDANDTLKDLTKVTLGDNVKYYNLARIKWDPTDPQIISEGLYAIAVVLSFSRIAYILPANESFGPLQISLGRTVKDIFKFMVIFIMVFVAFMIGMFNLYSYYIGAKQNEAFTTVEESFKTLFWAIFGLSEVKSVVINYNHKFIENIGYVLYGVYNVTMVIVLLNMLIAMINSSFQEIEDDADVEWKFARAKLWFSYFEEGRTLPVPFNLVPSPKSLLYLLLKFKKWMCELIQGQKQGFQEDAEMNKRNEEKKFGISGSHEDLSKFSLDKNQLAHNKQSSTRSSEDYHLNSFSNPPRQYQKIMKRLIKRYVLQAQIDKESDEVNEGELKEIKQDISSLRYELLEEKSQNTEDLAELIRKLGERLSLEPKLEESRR
TRPC6 act: activators of mouse TRPC6 channel. Q61143. HEK293-TRPC6 membrane potential dye fluorescence; active compounds read high. actives 0.13% (n = 310,000). AID 2550. B-score at 10 µM;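 active means B-score of the integrated fluorescence ratio above library mean plus 3 SD, and starting fluorescence ratio within library mean plus 5 SD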;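 further: higher score means more depolarization so channel activation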
TRPC4 block: inhibitors of mouse TRPC4 channel | actives 0.39% (n = 300,000) | B-score at 10 µM | HEK293 TRPC4beta/mu-opioid, DAMGO-evoked Fluo4 calcium flux; active compounds read low | Q9QUQ5;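 active means B-score over 3 SD under the library average, no early fluorescence shift, positive overall ratio signal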
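Material: HEK293 cells with stable TRPC4beta plus mu-opioid receptor expression; probe or stimulus: DAMGO in two steps, submaximal then maximal; technique: Fluo4 calcium fluorescence by kinetic imaging, 5 s 1 Hz baseline; measure: integrated fluorescence ratio relative to baseline, converted to per-well B score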
Platelet DG rel: platelet dense granule release activity | actives 0.22% (n = 300,000) | AID 1663 | human platelet-rich plasma, SFLLRN dense granule ATP release, luminescence | inhibition, %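 (compounds screened at 7.5 µM in platelet-rich plasma)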;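 active means mean replicate score, as percent of positive control, at or above 50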
TRPC4 PAM: TRPC4 (mouse) allosteric potentiation; Q9QUQ5; HEK293 TRPC4beta/mu-opioid, DAMGO EC20, Fluo-4 Ca2+ flux; active compounds read high; actives 0.42% (n = 310,000); B-score at 10 µM;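 active means B-score of calcium response area above 5 SD of library B-scores, with initial fluorescence ratio within 5 SD of library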
A number is an active result; - = inactive. Most compounds without a hit are left out; they make up all but 2.5% or so of the library.

SMILES	TRPC4 act	TRPC6 inh	TRPC6 act	TRPC4 block	Platelet DG rel	TRPC4 PAM
COc1ccc(C(=O)OCCc2sc[n+](CC(=O)c3ccccc3)c2C)cc1	-	-5.3	-	-	-	-
Cc1cc(C)c2c(=O)n(CC(=O)NCCCN3CCOCC3)sc2n1	-	-	-	-	-	-
Cc1cc(N2CCN(C)CC2)nc2ccc(NC(=O)c3ccccc3F)cc12	-	-	-	-	-	-
CCN1CCN(C(=O)c2cc(-c3ccc(Cl)s3)nc3ccccc23)CC1	-	-	-	-	-	18
Cc1cc(C)nc(/N=C(\N)Nc2cccc(OCc3ccccc3)c2)n1	-	-5.4	-	-	-	-
CC1=NN(c2ccccc2)C(=O)/C1=C\C=C1\N(C)c2ccccc2C1(C)C	58	-	-	-	-	-
Cc1ccc(NC(=S)NCc2ccco2)c(C)c1	-	-	-	-	-	-
COc1cccc(C(c2nnnn2C(C)(C)C)N2CCN(C3CCCCC3)CC2)c1OC (configuration not stated)	-	-	-	-6	-	-
CCOc1ccc(CN(C)CC(=O)NNC(=O)c2ccc(Cl)cc2)cc1OC	-	-	-	-	-	17
Cc1cccnc1NC(=O)C1CCC1	-	-	-	-	-	-
O=C(COC(=O)c1nc(Cl)ccc1Cl)c1ccccc1Cl	-	-	-	-	-	137
CCOc1ccc(N(C)C(=O)CCc2nnc3ccc(NCc4ccco4)nn23)cc1	-	-	-	-	-	-
COc1ccc(N(CC(=O)NCc2ccc(F)cc2)C(=O)Cn2nnc(-c3ccc(C)o3)n2)cc1OC	-	-	-	-	-	-
COc1ccccc1OCCNc1cc(N2CCCCC2)ccc1[N+](=O)[O-]	-	-	-	-	-	-
CC(=O)c1cccc(NC(=O)Nc2nc(C)cc(C)n2)c1	-	-	-	-	-	-
Cc1ccc2oc(C(=O)N3CCC(O)(c4ccccc4)CC3)c(C)c2c1	-	-	-	-	-	15
CC1=NCC(C)c2c1[nH]c1ccccc21 (configuration not stated)	-	-	-	-	-	-
CC(NS(C)(=O)=O)C(c1cccs1)N1CCN(Cc2ccccc2)CC1 (configuration not stated)	-	-	-	-	65	-
NC(=O)N=Nc1c(O)n(Cc2ccccc2)c2ccc(Br)cc12	-	-	-	-	-	-
O=C(Cn1cnc2c(nnn2Cc2ccccc2)c1=O)Nc1ccc2c(c1)OCCO2	-	-	-	-	-	-
CNc1oc(-c2ccccc2F)nc1S(=O)(=O)c1ccc(C)cc1	-	-	-	-	-	-
O=c1c2cc(Br)ccc2nc(-c2ccc([N+](=O)[O-])cc2)n1O	81	-	-	-	-	-
CCN(c1ccccc1)S(=O)(=O)c1cc([N+](=O)[O-])ccc1N	-	-5.58	-	-	-	-
COc1ccc(OC)c(C(=O)N/N=C/c2ccccn2)c1	-	-	-	-	-	-
COc1ccc(Cl)cc1C(=O)Nc1ccccc1N1CCN(C)CC1	126	-	-	-	-	-
SMILES	TRPC4 act	TRPC6 inh	TRPC6 act	TRPC4 block	Platelet DG rel	TRPC4 PAM
Cc1csc(Nc2nc(N)c(C(=O)Nc3ccccc3)o2)n1	-	-	-	-	-	-
O=C(CSc1nc(=O)n(CCN2CCOCC2)c2c1CCC2)Nc1ccc(OC(F)(F)F)cc1	-	-	-	-6	-	-
O=C(Cn1[nH]c(=O)c2ccccc2c1=O)OCC(=O)N1CCCc2ccccc21	-	-	-	-	-	-
CCSc1nnc(NC(=O)CCC2CCCCC2)s1	-	-	-	-	-	-
Cc1cc(=O)oc2cc(OCc3ccc(C(=O)OCC(=O)Nc4ccccc4OC(F)F)cc3)ccc12	-	-	-	-	-	-
CCCc1cc(-c2nc(N)ncc2-c2csc(C)n2)c(O)cc1OC	-	-	-	-	-	-
CCn1c2ccccc2c2cc(/C=N/NC(=O)c3cc(O)cc(O)c3)ccc21	-	-	-	-6	-	-
Cc1onc(-c2ccccc2)c1C(=O)NC(=S)NNC(=O)c1ccccc1O	247	-	-	-	-	-
CCC(=O)N/C(N)=N/c1nc(C)c2cc(OC)ccc2n1	-	-	-	-7	-	-
O=C(CSc1ncnc2c1cnn2-c1ccccc1)NC1CCCC1	-	-	-	-	-	-
COC(=O)c1cc(N2CCN(C)CC2)nc2ccccc12	-	-	-	-	-	17
COc1ccc(C2=NS(=O)(=O)N(C)C(C(=O)N3CCC(C(N)=O)CC3)=C2)cc1	-	-	-	-	-	-
CCCn1c(SCC(=O)Nc2cc(S(=O)(=O)N(C)C)ccc2OC)n[nH]c1=O	-	-	-	-	-	-
COc1cccc(-c2nc(NCC3CCCO3)c3ccccc3n2)c1O (configuration not stated)	-	-	-	-	-	-
N=C(N)SCc1ccc(O)c([N+](=O)[O-])c1	-	-	-	-	-	-
CCN(CC)c1ccc(/C=C/c2ccc3ccc(OC)cc3[n+]2CC)cc1	-	-	-	-	-	-
COC(=O)CSc1nnc(-c2sc3cc(OC)ccc3c2Cl)n1C	-	-	-	-6	-	-
CCCCOc1ccc(CN=C(N)N)cc1Cl	-	-	-	-	-	-
COc1ccc(F)cc1CSc1nnnn1-c1ccc(O)cc1	-	-	-	-5	-	-
CCOc1ccc(N/C=C/C(=O)c2ccccc2)c([N+](=O)[O-])c1	-	-	-	-	85.4	-
COc1ccc(-c2nn(-c3ccccc3C)cc2CNC(C)c2cn(C)nc2C)cc1F (configuration not stated)	118	-	-	-	-	-
COC(=O)CCCNC(=O)c1ccc(OC2CCN(CCc3ccccc3)CC2)cc1	79	-	-	-	-	-
COC(=O)c1nn(-c2ccc(-c3ccccc3)cc2)cc1O	-	-	-	-	64	-
CN1CCN(Cc2cccc(Oc3ccc(Cl)cc3)c2)CC1	-	-	-	-	-	19
O=C(Cn1c(NCCCO)nc2ccccc21)c1ccc(Br)cc1	-	-	-	-7	-	-
COc1ccc(N/C=C/C(=O)c2ccccc2)cc1	-	-	-	-	56.0	-
Cc1cc(N2CCN(c3ccccn3)CC2)n2cc(-c3ccccc3)nc2n1	-	-	-	-	-	-

Bioassay records from PubChem.
